# Experimental data of several laboratories.
# Protocols differ between the studies behind these lines.
# ADORA1: Adenosine receptor A1 (ADORA1, Homo sapiens, UniProt P30542)
# ache: Acetylcholinesterase (ache, Electrophorus electricus, UniProt O42275)
# CARM1: Histone-arginine methyltransferase CARM1 (CARM1, Homo sapiens, UniProt Q86X55)
Compound,target,test,system,setting,inhibition [%]
O[C@@H]1[C@H](O)CO[C@H]1n1cnc2c(NCc3cccc(Br)c3)nc(Cl)nc21,ADORA1,"ligand displacement, radioligand",,"10 µM, cell membranes",< 10
COc1cc2c(cc1OC)C(=O)N(CC1CCN(CC3CCNC3)CC1)C2 (centres unmarked),ache,"enzyme activity, inhibitor",,1 µM,4.86
Nc1ncnc2c1ncn2[C@@H]1O[C@H](CSCCNC(=O)NCc2ccccc2)[C@@H](O)[C@H]1O,CARM1,"enzyme activity, inhibitor, radiometric",,10 µM,> 95
CC/C(=N\NC(=O)NCc1cccc(O)c1)c1ccc(O)c(C)c1O,"Ribosomal protein S6 kinase beta-2 (RPS6KB2, Homo sapiens, UniProt Q9UBS0)","enzyme activity, inhibitor",,0.1 µM,22.7
COc1cc(NC(C)=O)c(Cl)cc1C(=O)Nc1nccs1,ADORA1,cell-free assay,,10 µM,25.2
C1=CSC(=C2SC=CS2)S1,"Ubiquitin carboxyl-terminal hydrolase 5 (USP5, Homo sapiens, UniProt P45974)","enzyme activity, inhibitor",,17 µM,54
CCN1CCN(Cc2ccc(NC(=O)c3ccc(C)c(Oc4ccnc5[nH]ccc45)c3)cc2C(F)(F)F)CC1,"Serine/threonine-protein kinase/endoribonuclease IRE1 (ERN1, Homo sapiens, UniProt O75460)","target engagement in cells, inhibitor, chemoproteomics",Huh-7,1 µM,-16.7
O[C@@H]1[C@H](O)CO[C@H]1n1cnc2c(NCc3cccc(F)c3)nc(Cl)nc21,ADORA1,"ligand displacement, radioligand",,"10 µM, cell membranes",10
COc1cc2c(cc1OC)C(=O)N(CC1CCN(Cc3cccnc3)CC1)C2,ache,"enzyme activity, inhibitor",,1 µM,-0.52
O=C(c1ccc(F)cc1)N(Cc1ccccc1)C1CCCCC1,ADORA1,cell-free assay,,10 µM,8
c1cc2cc(C3=NCCN3)ccc2cc1C1=NCCN1,"Rac GTPase-activating protein 1 (Homo sapiens, UniProt Q9H0H5)","enzyme activity, inhibitor, ADP detection",,10 µM,50.4
COc1cc2c(cc1OC)C(=O)N(CC1CCN(Cc3ccccc3)CC1)C2,ache,"enzyme activity, inhibitor",,1 µM,20.4
O=C1N=C(N2CCCCN2)S/C1=C\c1ccc(F)cc1O,"Neuromedin-K receptor (TACR3, Homo sapiens, UniProt P29371)","ligand displacement, radioligand",,10 µM,< 10
COc1ccc2[nH]cc(/C=C/c3ccc(O)cc3)c2c1,"Amyloid-beta precursor protein, monomer (APP, Homo sapiens, UniProt P05067)","amyloid aggregation, inhibitor, fluorescence",,25 µM,44
COc1cc2c(cc1OC)C(=O)N(Cc1ccncc1)C2,ache,"enzyme activity, inhibitor",,1 µM,2.62
CCN(c1cc(C#CCN2CCOCC2)cc(C(=O)NCc2c(C)cc(C)[nH]c2=O)c1C)[C@H]1CC[C@H](N(C)CCOC)CC1,CARM1,"enzyme activity, inhibitor",,1 µM,-3
COc1cc2c(cc1OC)C(=O)N(Cc1cccc(N3CCCCC3)n1)C2,ache,"enzyme activity, inhibitor",,1 µM,18.8
O=C(NC1C2CCN(CC2)C1Cc1cccnc1)c1cc2ccccc2o1 (centres unmarked),"5-hydroxytryptamine receptor 3A (Htr3a, Mus musculus, UniProt P23979)","ligand displacement, radioligand",,10 µM,59
O[C@@H]1[C@H](O)CO[C@H]1n1cnc2c(NCc3cccc(I)c3)nc(Cl)nc21,ADORA1,"ligand displacement, radioligand",,"10 µM, cell membranes",< 10
COc1cc2c(cc1OC)C(=O)N(CC1CCNCC1)C2,ache,"enzyme activity, inhibitor",,1 µM,2.49
